Measured values of several laboratories.
Cell line: A549
Effect on: cell growth or viability

Structure (SMILES)	method	concentration	inhibition
COc1ccc2c(c1)C(=NNc1nc3ccccc3n(C)c1=O)C(=O)N2	–	30 µM	85.9%
O=C(CN1C(=O)/C(=C/c2ccc([N+](=O)[O-])cc2)SC1=S)Nc1ccccc1	MTT	10 µM	24.4%
CN1C(=O)/C(=N\NC(=O)c2cc3ccccc3[nH]2)c2cc(Cl)ccc21	–	30 µM	95.8%
O=C(CN1C(=O)/C(=C/c2ccc(Cl)cc2)SC1=S)Nc1ccccc1	MTT	10 µM	36.7%
Cc1ccc2c(c1)C(=NNc1nc3ccccc3n(C)c1=O)C(=O)N2	–	30 µM	68.8%
O=C1Nc2ccc(Cl)cc2/C1=N/NC(=O)c1cc2ccccc2[nH]1	–	30 µM	60.6%
COc1cc(CNC(=O)C[C@H](C)CCC=C(C)C)ccc1OCc1cn(-c2ccc(Cl)cc2)nn1	SRB	10 µM	55%
COc1ccc2c(c1)/C(=N/NC(=O)c1cc3ccccc3[nH]1)C(=O)N2	–	30 µM	85.3%
COc1cccc(NC(=O)CN2C(=O)/C(=C/c3ccc(F)cc3)SC2=S)c1	MTT	10 µM	22.3%
CCN(CC)CCNC(=O)c1c(C)[nH]c(/C=C2\C(=O)Nc3ccc(F)cc32)c1C	–	30 µM	85.7%
Cn1c(=O)c(NN=C2C(=O)Nc3ccc(Br)cc32)nc2ccccc21	–	30 µM	84.9%
CN1C(=O)/C(=N\NC(=O)c2cc3ccccc3[nH]2)c2cc(F)ccc21	–	30 µM	90.3%
O=C(CN1C(=O)/C(=C/c2ccccc2Cl)SC1=S)Nc1ccccc1	MTT	10 µM	20.5%
COc1cc2ncnc(NN=C3C(=O)Nc4ccc(C)cc43)c2cc1OC	–	30 µM	20.5%
COc1cccc(/C=C2\SC(=S)N(CC(=O)Nc3ccccc3)C2=O)c1	MTT	10 µM	25.7%
COc1cc2ncnc(NN=C3C(=O)Nc4ccc(Br)cc43)c2cc1OC	–	10 µM	-4.3%
CN1C(=O)/C(=N\NC(=O)c2cc3ccccc3[nH]2)c2cc(Br)ccc21	–	30 µM	97.4%
COc1ccc(-c2nc(NN=C3C(=O)Nc4ccc(Cl)cc43)c3ccccc3n2)cc1OC	–	30 µM	10.9%
O=C(CN1C(=O)/C(=C/c2ccncc2)SC1=S)Nc1ccccc1	MTT	10 µM	25.9%
